# Most compounds without a hit are left out; they make up all but 5.2% or so of the library.
# ALR H2O2 inh – human ALR oxidase inhibition via reduced H2O2 | P55789 | purified ALR, DTT oxidation, H2O2 HRP-luminol luminescence | inhibition, % (no concentration beside the values) | actives 3.8% (n = 290,000);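 active = mean replicate inhibition above about 79%, with every replicate also reaching it, limit read from the data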
# Target sequence (P55789 whole entry, looked up): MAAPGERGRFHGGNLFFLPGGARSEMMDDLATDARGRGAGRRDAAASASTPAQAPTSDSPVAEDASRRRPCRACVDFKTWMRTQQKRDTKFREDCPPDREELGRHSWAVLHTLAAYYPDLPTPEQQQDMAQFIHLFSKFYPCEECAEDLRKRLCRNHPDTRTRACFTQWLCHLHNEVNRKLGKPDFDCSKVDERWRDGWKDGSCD
# EBNA-1 inhibitor – blocks EBNA-1 binding to DNA; EBNA-1 DNA binding, fluorescence polarization; AID 1950; inhibition, % at 14.8 µM; actives 0.34% (n = 300,000); in the data active = inhibition above about 28%
# NS3 helicase inh – inhibitors of Hepatitis C virus NS3 helicase; NS3 helicase DNA unwinding, Cy5 molecular beacon fluorescence; inhibition, % at 10.9 µM; actives 0.56% (n = 290,000);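 active = inhibition above the mean of all tested compounds plus 3 SD, set per campaign, cut at about 35% in these data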
#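 Assay system – hepatitis C virus NS3 helicase domain fragment enzyme · Buffer or medium – MOPS pH 6.5, MgCl2, DTT, Tween20, BSA · Reagent – Cy5/quencher beacon DNA duplex and ATP to start · Compound – single 10.9 µM dose · Timing – 1 h at 25 °C · Technique – Cy5 beacon fluorescence read at start and 1 h · Measure – % inhibition of unwinding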
# ZTA DNA inh – ZTA (EBV) inhibition in EBNA-1 counter-screen | inhibition, % at 11 µM | P03206 | ZTA-DNA binding, fluorescence polarization | actives 0.15% (n = 320,000); in the data active = inhibition above about 33%
# Target sequence (P03206 whole entry, looked up): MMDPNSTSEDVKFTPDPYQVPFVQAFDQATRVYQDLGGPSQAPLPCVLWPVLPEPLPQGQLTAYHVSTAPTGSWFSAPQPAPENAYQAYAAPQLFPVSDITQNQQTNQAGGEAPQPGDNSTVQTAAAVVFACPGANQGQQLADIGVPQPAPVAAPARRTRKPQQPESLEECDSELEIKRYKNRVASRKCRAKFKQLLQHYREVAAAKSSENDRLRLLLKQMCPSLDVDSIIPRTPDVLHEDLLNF
# core dimer inh – HCV core protein dimerization inhibition; TR-FRET GST/Flag-core106 dimerization, 1536-well; inhibition, % at 5 µM; actives 0.33% (n = 300,000); AID 1899;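 active = inhibition above the mean of all tested compounds plus 3 SD, set per screening campaign, cut at about 45% in these data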
#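 assay system = GST-tagged and Flag-tagged HCV core protein residues 1-106 | controls = unlabelled core106 and no-GST-core106 wells | incubation = compound-protein-antibody incubation 4 h at 22.5 °C | probe or stimulus = Eu donor and XL665 acceptor anti-tag antibodies | read-out = % inhibition based on acceptor/donor emission ratio | signal = TR-FRET 671 and 617 nm emission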
# PfM18AAP inh-1 – PfM18AAP enzyme inhibition | recombinant PfM18AAP, H-Glu-NHMec fluorogenic cleavage | actives 1.2% (n = 290,000) | inhibition, % at 7.35 µM;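 active = inhibition above the campaign mean inhibition over all tested compounds plus 3 SD, cut at about 28% in these data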
# PfM18AAP inh-2 – confirmation of Plasmodium falciparum M18 aspartyl aminopeptidase inhibitors. recombinant PfM18AAP, H-Glu-NHMec fluorogenic cleavage. shares compounds with PfM18AAP inh-1. AID 2170. inhibition, % at 7.35 µM. actives 28% (n = 2,400);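 active = mean inhibition over replicate wells above the hit cutoff set for the earlier primary screen, cut at about 29% in these data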
# CTSL1 counter – counter-screen for PFM18AAP inhibitors: confirmation of human cathepsin L inhibitors | shares compounds with PfM18AAP inh-1 | purified cathepsin L1, Z-Leu-Arg-MCA fluorescence | 2,400 tested, under 10 active | inhibition, % at 5.96 µM;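 active = average inhibition across replicates above the hit cutoff set in the earlier primary screen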
# Hits are given with their value; n = inactive; x = no result given.
SMILES,ALR H2O2 inh,EBNA-1 inhibitor,NS3 helicase inh,ZTA DNA inh,core dimer inh,PfM18AAP inh-1,PfM18AAP inh-2,CTSL1 counter
CN(NC(=S)Nc1ccc(OC(F)F)cc1)C(=S)Nc1ccc(OC(F)F)cc1,n,n,n,n,n,n,x,x
O=C(CSc1nnc(CNC(=O)c2c(F)cccc2F)o1)NCc1ccc(F)cc1,n,n,n,n,n,n,x,x
Oc1c(Br)cc(/C=N/Nc2nncc3ccccc23)cc1Br,x,n,n,n,n,33,n,n
CCc1nc2nc(C)c(NS(=O)(=O)c3ccc(Cl)s3)c(=O)n2[nH]1,n,n,n,n,n,n,x,x
O=S(=O)(O)c1cc(O)c2c(O)c(N=Nc3cc(Cl)ccc3O)c(S(=O)(=O)O)cc2c1,n,n,n,n,n,45,29,n
Cc1ccccc1C(=O)NNc1ccc([N+](=O)[O-])cc1,n,n,n,n,n,60,48,n
Clc1ccc(CCNc2ncnc3c2nnn3Cc2ccccc2)cc1,n,n,n,n,n,n,x,x
CC(C(=O)NC(N)=O)N1C(=O)NC(c2ccccc2)(c2ccccc2)C1=O (centres undefined),x,n,n,n,n,n,x,x
O=C(CCc1ccccc1)NNC(=S)NCc1ccc(Cl)cc1,n,n,n,n,n,n,x,x
NNc1nc(-c2ccccc2)c2cc(Br)ccc2n1,n,n,n,n,n,35,n,n
Cc1ccc(C2C3=C(CCCC3=O)Nc3[nH]c(=S)[nH]c(=O)c32)cc1 (centres undefined),x,n,n,n,n,40,38,n
CCCCN1C(=O)C2(NNc3ccccc3O2)c2ccccc21 (centres undefined),n,n,n,n,n,n,x,x
Cc1n[nH]c(=S)n(NC(=O)/C=C/C(=O)Nn2c(=S)[nH]nc(C)c2=O)c1=O,x,x,n,x,x,35,n,n
O=C(CSc1nc2ccccc2s1)NNC(=O)Nc1ccc(Cl)c(Cl)c1,n,n,n,n,n,52,n,n
O=C(NNc1nc2ccccc2s1)C1CC1,n,n,n,n,n,56,n,n
Oc1ccc(/C=N/Nc2ccc(Cl)nn2)c(O)c1O,x,n,n,n,n,65,49,n
COc1cccc(-n2ccnc2SCC(=O)NCc2ccccc2)c1,n,n,n,n,n,n,x,x
Cc1ccc(Cl)cc1NC(=S)Nn1cnnc1,n,n,n,n,n,77,63,n
COc1cc([N+](=O)[O-])ccc1-c1ccc(/C=N\n2cnnc2)o1,n,x,n,x,x,44,n,n
CCN(CC)S(=O)(=O)c1ccc(N2CCCC2)c(NC(=O)c2nn(C)c(=O)c3ccccc23)c1,n,x,x,n,x,x,x,x
CN(CC(=O)Nc1ccccc1Cl)C(=O)COC(=O)CSc1ccc(Cl)cc1,n,x,x,n,x,x,x,x
CC1=C([N+](=O)[O-])C(c2ccc(Cl)cc2)NC(=O)N1 (centres undefined),x,n,n,n,n,n,x,x
O=C1OC(/C(=C\Nc2ccccc2)[N+](=O)[O-])c2ccccc21 (centres undefined),n,n,n,n,n,47,n,n
CCN1/C(=C/c2cc[n+](CCCS(=O)(=O)[O-])c3ccccc23)Sc2ccccc21,n,n,n,n,n,33,n,n
COc1ccc(OC)c(CCNC(=O)Cn2sc3nc(C)cc(C)c3c2=O)c1,n,n,n,n,n,51,n,n
SMILES,ALR H2O2 inh,EBNA-1 inhibitor,NS3 helicase inh,ZTA DNA inh,core dimer inh,PfM18AAP inh-1,PfM18AAP inh-2,CTSL1 counter
OCCN1CCN(c2nc(-c3ccccc3O)nc3ccccc23)CC1,n,n,n,n,n,n,x,x
Cc1ccc(-c2nc(CS(=O)(=O)CC(=O)NCc3cccc(F)c3)c(C)o2)cc1,n,n,n,n,n,n,x,x
FC(F)Oc1ccc(NC(=S)Nn2cnnc2)cc1,n,n,n,n,n,80,66,n
COc1ccc2nc(C)cc(SCC(=O)N/N=C/c3ccc(O)c(O)c3)c2c1,88,n,n,n,n,60,63,n
CCOC(=O)C(NC(=O)Nc1ccc(C(N)=O)cc1)(c1ccccc1)C(F)(F)F (centres undefined),n,n,n,n,n,n,x,x
CCOC(=O)c1ccc(OCCOc2cccc(C)c2)cc1,n,n,n,n,n,n,x,x

# High-throughput results deposited in PubChem by several laboratories.
